Data reported in ChEMBL document CHEMBL1949632, “Discovery of potent and liver-selective stearoyl-CoA desaturase (SCD) inhibitors in an acyclic linker series” (Bioorg Med Chem Lett, 2012).

How the values were obtained:
Acyl-CoA desaturase 1 [1] = target: T1, Acyl-CoA desaturase 1 (Rattus norvegicus, UniProt P07308); assay: Inhibition of SCD1 in rat hepatocytes expressing OATP; type: cell-based, Hepatocyte
T1 sequence (P07308 whole entry): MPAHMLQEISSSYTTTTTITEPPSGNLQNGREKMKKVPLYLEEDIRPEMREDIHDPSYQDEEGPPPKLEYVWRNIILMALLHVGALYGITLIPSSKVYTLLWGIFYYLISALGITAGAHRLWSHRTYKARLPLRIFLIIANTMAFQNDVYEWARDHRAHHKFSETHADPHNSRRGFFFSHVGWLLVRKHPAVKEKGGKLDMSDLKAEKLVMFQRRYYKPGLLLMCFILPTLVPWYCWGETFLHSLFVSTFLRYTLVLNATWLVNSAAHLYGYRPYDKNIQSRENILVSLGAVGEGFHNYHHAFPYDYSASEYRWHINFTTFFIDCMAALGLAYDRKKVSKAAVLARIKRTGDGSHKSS
In short: (§1)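 IC50s are the average of at least two independent titrations.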

Acyl-CoA desaturase 1 [2] = target: T1, Acyl-CoA desaturase 1; assay: Inhibition of rat liver microsome SCD1; in short: as §1
[3] = Drug uptake in mouse plasma at 10 mg/kg, po after 6 hrs; type: ADME, organism-based; parameters: dose 10 mg/kg, route oral
In short: (§2)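 Tissue distribution study. Mice (n = 2) given 10 mg/kg orally; liver, plasma, shaved skin and Harderian gland concentrations measured 6 h post dose.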

[4] = Drug uptake in mouse liver at 2 mg/kg, po measured after 3 hrs; type: ADME, organism-based; parameters: dose 2 mg/kg, route oral; conditions: read-out: Drug uptake
In short: (§3)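 Mouse liver pharmacodynamic model. Mice (n = 5) on high-carbohydrate diet, dosed orally; [1-14C]-stearic acid tracer given intravenously. Liver lipid 14C-oleic/14C-stearic ratio (SCD activity index) and liver drug concentration determined 3 h post dose. % inhibition is relative to vehicle-treated animals.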

[5] = Drug uptake in mouse liver at 10 mg/kg, po after 6 hrs; type: ADME, organism-based; parameters: dose 10 mg/kg, route oral; conditions: read-out: Drug uptake; in short: as §2
Mus musculus [6] = assay: Inhibition of SCD1 in mouse liver assessed as reduction in conversion of [14C]stearic acid to [14C]oleic acid at 2 mg/kg, po measured after 3 hrs; type: functional; in short: as §3
Mus musculus [7] = assay: Inhibition of SCD1 in mouse liver assessed as reduction in conversion of [14C]stearic acid to [14C]oleic acid after at 10 mg/kg, po after 3 hrs; type: functional; in short: as §3
Stearoyl-CoA desaturase [8] = target: T2, Stearoyl-CoA desaturase (Homo sapiens, UniProt O00767); assay: Inhibition of SCD1 in OATP-deficient human HepG2 cells by whole cell assay; type: cell-based
T2 sequence (O00767 whole entry): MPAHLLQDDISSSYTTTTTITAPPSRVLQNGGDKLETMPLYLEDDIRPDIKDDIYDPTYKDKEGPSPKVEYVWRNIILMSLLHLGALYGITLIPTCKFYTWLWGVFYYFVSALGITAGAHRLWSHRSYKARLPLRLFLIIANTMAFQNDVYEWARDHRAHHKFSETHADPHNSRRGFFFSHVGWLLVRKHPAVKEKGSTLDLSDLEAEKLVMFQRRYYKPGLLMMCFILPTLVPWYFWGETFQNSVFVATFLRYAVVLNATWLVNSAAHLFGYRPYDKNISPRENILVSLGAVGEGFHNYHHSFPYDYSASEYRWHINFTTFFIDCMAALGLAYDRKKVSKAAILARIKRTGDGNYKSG

[9] = Drug uptake in mouse harderian glands at 10 mg/kg, po after 6 hrs; type: ADME, organism-based, Harderian gland; parameters: dose 10 mg/kg, route oral; conditions: read-out: Drug uptake; in short: as §2
[10] = Drug uptake in mouse liver at 10 mg/kg, po after 3 hrs; type: ADME, organism-based; parameters: dose 10 mg/kg, route oral; conditions: read-out: Drug uptake; in short: as §3
[11] = Drug uptake in mouse shaved skin at 10 mg/kg, po after 6 hrs; type: ADME, organism-based, Zone of skin; parameters: dose 10 mg/kg, route oral; conditions: read-out: Drug uptake; in short: as §2
[12] = target: Acyl-CoA (8-3)-desaturase (Homo sapiens, UniProt O60427); assay: Inhibition of delta-5 desaturase expressed in HepG2 cells; type: cell-based
Chain of Acyl-CoA (8-3)-desaturase (O60427 whole entry): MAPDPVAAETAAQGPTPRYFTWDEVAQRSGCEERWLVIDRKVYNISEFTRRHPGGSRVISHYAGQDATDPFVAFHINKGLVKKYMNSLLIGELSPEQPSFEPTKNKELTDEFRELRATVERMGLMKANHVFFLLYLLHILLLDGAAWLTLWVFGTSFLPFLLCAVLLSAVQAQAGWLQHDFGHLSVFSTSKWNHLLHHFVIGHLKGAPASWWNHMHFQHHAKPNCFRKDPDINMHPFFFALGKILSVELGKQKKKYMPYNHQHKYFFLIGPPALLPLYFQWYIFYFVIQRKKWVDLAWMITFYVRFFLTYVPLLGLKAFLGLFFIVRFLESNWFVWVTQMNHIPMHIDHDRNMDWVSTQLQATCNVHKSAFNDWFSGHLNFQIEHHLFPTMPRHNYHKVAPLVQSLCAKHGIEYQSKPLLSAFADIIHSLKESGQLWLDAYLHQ

[13] = target: Acyl-CoA desaturase 1 (Mus musculus) (UniProt P13516); assay: Inhibition of SCD1 in mouse SCD1 enzyme assay
[14] = Stability in rat hepatocytes assessed as compound remaining after 2 hrs; type: ADME, cell-based, Hepatocyte; conditions: read-out: Stability
In short: (§4)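 Fresh mouse or rat hepatocytes, 2 million cells/mL in Krebs-Henseleit buffer, incubated at 37 °C for 2 h under 95% O2/5% CO2. Parent compound remaining measured.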

[15] = Stability in mouse hepatocytes assessed as compound remaining after 2 hrs; type: ADME, cell-based, Hepatocyte; conditions: read-out: Stability; in short: as §4
[16] = Oral bioavailability in C57BL/6 mouse at 10 mg/kg; type: ADME, organism-based, C57BL6; conditions: in vivo
In short: (§5)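 C57BL6 mice dosed orally at 10 mg/kg in 0.5% methocel; plasma PK followed over 0–6 h, giving oral bioavailability (F) and AUC0–6h.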

[17] = Drug uptake in mouse liver at 60 mg/kg, po measured after 3 hrs; type: ADME, organism-based; parameters: dose 60 mg/kg, route oral; conditions: read-out: Drug uptake; in short: as §3
[18] = AUC (0 to 6 hrs) in C57BL/6 mouse at 10 mg/kg, po; type: ADME, organism-based, C57BL6; parameters: time < 6 hr, dose 10 mg/kg, route oral; conditions: plasma; in short: as §5
Stearoyl-CoA desaturase [19] = target: T2, Stearoyl-CoA desaturase; assay: Inhibition of human SCD1
Mus musculus [20] = assay: Inhibition of SCD1 in mouse liver assessed as reduction in conversion of [14C]stearic acid to [14C]oleic acid at 60 mg/kg, po measured after 3 hrs; type: functional; in short: as §3
Acyl-CoA 6-desaturase = target: T3, Acyl-CoA 6-desaturase (Homo sapiens, UniProt O95864); assay: Inhibition of delta-6 desaturase expressed in HepG2 cells; type: cell-based
T3 sequence (O95864 whole entry): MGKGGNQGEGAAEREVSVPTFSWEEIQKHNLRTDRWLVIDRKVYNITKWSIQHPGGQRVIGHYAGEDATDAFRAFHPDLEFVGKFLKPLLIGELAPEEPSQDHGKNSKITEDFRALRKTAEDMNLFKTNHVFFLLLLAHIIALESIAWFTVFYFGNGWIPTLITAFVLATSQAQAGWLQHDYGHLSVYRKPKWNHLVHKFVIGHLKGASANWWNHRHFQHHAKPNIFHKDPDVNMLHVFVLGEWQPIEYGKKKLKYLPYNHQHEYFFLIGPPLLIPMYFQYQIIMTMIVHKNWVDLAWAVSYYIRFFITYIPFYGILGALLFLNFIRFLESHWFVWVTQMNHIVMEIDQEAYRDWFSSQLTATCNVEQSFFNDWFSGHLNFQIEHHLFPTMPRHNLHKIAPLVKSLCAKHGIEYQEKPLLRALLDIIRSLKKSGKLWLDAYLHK

Mus musculus [21] = assay: Inhibition of SCD1 in mouse liver assessed as reduction in conversion of [14C]stearic acid to [14C]oleic acid after at 0.4 mg/kg, po after 3 hrs; type: functional; in short: as §3
[22] = Drug uptake in mouse liver at 0.4 mg/kg, po after 3 hrs; type: ADME, organism-based; parameters: dose 0.4 mg/kg, route oral; conditions: read-out: Drug uptake; in short: as §3

Row | Structure (SMILES) | IC50 (Acyl-CoA desaturase 1 [1]) [nM] | IC50 (Acyl-CoA desaturase 1 [2]) [nM] | concentration at 6 h [3] [nM] | concentration at 3 h [4] [nM] | concentration at 6 h [5] [nM] | inhibition in vivo at 2 mg/kg (Mus musculus [6]) [%] | IC50 (Stearoyl-CoA desaturase [8]) [nM] | concentration at 6 h [9] [nM] | concentration at 6 h [11] [nM] | other results
1 | O=C(O)Cn1nnc(-c2cnc(OCCCOc3cc(OC(F)(F)F)ccc3Br)s2)n1 | 91 | 2 | 770 | 4200 | 13700 | 81 | 969 | 1850 | 300 | inhibition in vivo at 10 mg/kg (Mus musculus [7]): 91%; concentration at 3 h [10]: 18300 nM
2 | O=C(O)Cn1nnc(-c2nnc(OCCCOc3cc(F)ccc3Br)s2)n1 | – | 26 | – | – | – | – | > 60000 | – | – | –
3 | O=C(O)Cn1nnc(-c2cc(OCCCCOc3cc(F)ccc3Br)no2)n1 | – | 248 | – | – | – | – | > 40000 | – | – | –
4 | O=C(O)Cn1nnc(-c2cc(OCCOc3cc(F)ccc3Br)no2)n1 | – | 226 | – | – | – | – | > 40000 | – | – | –
5 | O=C(O)Cn1nnc(-c2cc(OCCOCc3cc(F)ccc3Br)no2)n1 | – | 305 | – | – | – | – | > 100000 | – | – | –
6 | O=C(O)Cn1nnc(-c2cc(OCCCOc3cc(F)ccc3Br)no2)n1 | 213 | 13 | – | – | 230 | – | 7740 | – | – | IC50 [12]: > 20000 nM; IC50 [13]: 10 nM; remaining at 2 h [14]: 55%; remaining at 2 h [15]: 75%; bioavailability [16]: 10%; concentration at 3 h [17]: 7800 nM; AUC(0-t) at 6 h [18]: 1 µM·h; IC50 (Stearoyl-CoA desaturase [19]): 41 nM; inhibition in vivo at 60 mg/kg (Mus musculus [20]): 85%; IC50 (Acyl-CoA 6-desaturase): > 20000 nM
7 | O=C(O)Cn1nnc(-c2cnc(OCCCOc3cc(F)ccc3Br)s2)n1 | 176 | 5 | 1080 | 7600 | 8070 | 49 | 3870 | 590 | 240 | remaining at 2 h [14]: 94%; bioavailability [16]: 32%; AUC(0-t) at 6 h [18]: 11.4 µM·h; inhibition in vivo at 10 mg/kg (Mus musculus [7]): 79%; concentration at 3 h [10]: 28600 nM
8 | O=C(O)Cn1nnc(-c2cc(N3CCC(Oc4cc(F)ccc4Br)CC3)no2)n1 [MK-8245] | – | – | 30 | 4900 | 2700 | 89 | – | 130 | 70 | inhibition in vivo at 0.4 mg/kg (Mus musculus [21]): 49%; concentration at 3 h [22]: 1600 nM
9 | Cc1nc(OCCCOc2cc(F)ccc2Br)sc1-c1nnn(CC(=O)O)n1 | 945 | 22 | – | – | – | – | 20500 | – | – | –
